Inhibition data for twelve compounds are collected here from ChEMBL document CHEMBL1145563, “Monoglycerides from the brown alga Sargassum sagamianum: Isolation, synthesis, and biological activity” (Bioorg Med Chem Lett, 2008).

For experiment [1], the target named is T1, Phospholipase A2, membrane associated (Homo sapiens) (UniProt P14555).
T1 sequence (whole entry): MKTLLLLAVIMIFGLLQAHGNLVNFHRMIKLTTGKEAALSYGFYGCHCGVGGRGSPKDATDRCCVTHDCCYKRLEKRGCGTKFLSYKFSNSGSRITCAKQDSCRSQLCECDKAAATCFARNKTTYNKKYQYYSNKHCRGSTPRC
The experiment is described as follows: Inhibition of sPLA2-2A at 10 uM by coupled enzyme assay. An outline of the steps:
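Phospholipase A2 activity measured by a coupled enzyme assay with DL-PC as substrate and lipoxygenase as the coupling enzyme. Percent inhibition given as mean of three experiments.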

Experiment [2] concerns the target T2, Prostaglandin G/H synthase 2 (Homo sapiens) (UniProt P35354).
T2 sequence (whole entry): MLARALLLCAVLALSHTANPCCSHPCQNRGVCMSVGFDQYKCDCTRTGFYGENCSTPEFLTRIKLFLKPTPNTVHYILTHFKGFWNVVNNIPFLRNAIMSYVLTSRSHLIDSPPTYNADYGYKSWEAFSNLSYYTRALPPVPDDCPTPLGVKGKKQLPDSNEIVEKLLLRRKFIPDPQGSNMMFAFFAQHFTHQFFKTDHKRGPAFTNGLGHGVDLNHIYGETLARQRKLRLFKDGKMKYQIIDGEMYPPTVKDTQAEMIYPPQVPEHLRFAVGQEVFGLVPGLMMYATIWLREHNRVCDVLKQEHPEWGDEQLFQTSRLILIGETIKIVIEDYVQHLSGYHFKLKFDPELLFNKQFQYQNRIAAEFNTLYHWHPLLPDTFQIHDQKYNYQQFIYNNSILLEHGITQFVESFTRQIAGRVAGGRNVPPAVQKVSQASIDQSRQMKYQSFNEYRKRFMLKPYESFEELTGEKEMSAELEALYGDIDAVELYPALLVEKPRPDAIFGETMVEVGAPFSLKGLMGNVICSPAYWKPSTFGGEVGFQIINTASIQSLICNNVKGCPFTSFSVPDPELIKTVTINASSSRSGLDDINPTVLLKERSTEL
The experiment is described as follows: Inhibition of COX2 at 50 uM. An outline of the steps:
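COX-2 activity followed as PGE2 in the medium, measured in triplicate by enzyme immunoassay: samples, enzymatic tracer and specific antiserum incubated overnight at 4 °C, plates washed, Ellman's reagent added, absorbance at 414 nm read after 1–3 h. PGE2 read from a 50–0.39 pg/mL standard curve. Percent inhibition given as mean of three experiments.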

Take `CC/C=C/C/C=C/C/C=C\C/C=C/C/C=C/CCCC(=O)OCC(O)CO` (stereo unspecified): the inhibition – broadly, the relative decrease from the control value, in per cent – in experiment [1] was 37.4%; in experiment [2] it was 71.9%.
As for `CCCCC/C=C/C/C=C\C/C=C/C/C=C/CCCC(=O)OCC(O)CO` (stereo unspecified), the inhibition in experiment [1] is 33.6%.
Take `CC/C=C/C/C=C/C/C=C/C/C=C\C/C=C/C/C=C/CCC(=O)OCC(O)CO` (stereo unspecified): the inhibition in experiment [1] came to 41.7%; in experiment [2] it was 74.2%.
As for `CCCCCCCCCCCCCCCCCC(=O)OCC(O)CO` (stereo unspecified), the values for the inhibition in experiment [1] and in experiment [2] were 32.8% and 16.5%, respectively.
In the same order, the values of `CCCCC/C=C\C/C=C\C/C=C\CCCCC(=O)OCC(O)CO` (stereo unspecified) are 38.8% and -6.5%.
As for `CC/C=C\C/C=C\C/C=C\CCCCCCCC(=O)OCC(O)CO` (stereo unspecified), the inhibition in experiment [1] was 32%.
As to `CCCCCCCC/C=C\CCCCCCCC(=O)OCC(O)CO` (stereo unspecified), the inhibition in experiment [1] turned out to be 60.6%; in experiment [2], 24.7%.
Taken in the same sequence, the figures for `CC/C=C/C/C=C/C/C=C\C/C=C/CCCCC(=O)OC[C@@H](O)CO` were 26.1% and 35.6%.
On to `CCCCC/C=C/C/C=C/C/C=C\C/C=C/CCCCCC(=O)OCC(O)CO` (stereo unspecified), for which the inhibition in experiment [1] was 37.9%; in experiment [2], 86.8%.
In the same order, the values of `CCCCC/C=C/C/C=C\CCCCCCCC(=O)OCC(O)CO` (stereo unspecified) are 38.1% and 20.5%.
`CC/C=C/C/C=C/C/C=C/C/C=C\C/C=C/CCCCCC(=O)OCC(O)CO` (stereo unspecified): the figures for the inhibition in experiment [1] and in experiment [2] were 37.4% and 92.9%, respectively.
For `CCCCC/C=C/C/C=C\C/C=C/CCCCCCC(=O)OCC(O)CO` (stereo unspecified), in experiment [1], the inhibition was determined as 53.9%.
